According to ChEMBL document CHEMBL3621043, “Discovery and Optimization of Novel, Selective Histone Methyltransferase SET7 Inhibitors by Pharmacophore- and Docking-Based Virtual Screening” (J Med Chem, 2015):
Activity calls are given as the source filed them. No cut-off for these calls is given here.

Tests used:
[1] = biological target: T1, Histone-lysine N-methyltransferase SETD7 (Homo sapiens, UniProt Q8WTS6); test: Inhibition of SET7 (unknown origin)
T1 sequence (Q8WTS6 whole entry): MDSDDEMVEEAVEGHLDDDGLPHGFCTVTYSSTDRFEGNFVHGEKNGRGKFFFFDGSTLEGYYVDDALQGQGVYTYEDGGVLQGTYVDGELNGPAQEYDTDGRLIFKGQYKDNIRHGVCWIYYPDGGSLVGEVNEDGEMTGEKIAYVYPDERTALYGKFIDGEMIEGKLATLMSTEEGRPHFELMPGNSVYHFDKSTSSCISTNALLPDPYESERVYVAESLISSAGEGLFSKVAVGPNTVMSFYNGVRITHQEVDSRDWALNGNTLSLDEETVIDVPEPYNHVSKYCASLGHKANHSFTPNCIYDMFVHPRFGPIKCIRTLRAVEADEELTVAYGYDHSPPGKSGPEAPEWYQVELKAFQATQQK
Procedure, shortened: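 AlphaLISA: purified SET7 in modified Tris buffer 15 min at room temperature, compounds added in DMSO, then substrate solution added for 60 min. Acceptor and donor beads incubated 60 min at room temperature in the dark, then Alpha-mode read. Inhibition % = (Max−Signal)/(Max−Min)×100; low control received assay buffer instead of enzyme.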

[2] = biological target: T1, Histone-lysine N-methyltransferase SETD7; test: Competitive inhibition of SET7 (unknown origin) after 60 mins by AlphaLISA method in presence of SAM
[3] = biological target: DNA (cytosine-5)-methyltransferase 1 (Homo sapiens) (UniProt P26358); test: Inhibition of DNMT1 (unknown origin) using poly(dI-DC) as substrate at 100 uM preincubated for 15 mins followed by substrate and [3H]SAM addition measured after 120 mins by microbeta counting analysis relative to control
Procedure, shortened: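 Radioactive methylation assay in modified Tris buffer with poly(dI-dC) substrate. Enzyme held 15 min at room temperature, then substrate and [3H]-SAM added. Reaction run 120 min at 37 °C, then moved to 0.5% PEI-pretreated filter plates, washed with water under vacuum and counted. Maximum = enzyme plus substrate; minimum = substrate only.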

[4] = biological target: Histone-lysine N-methyltransferase EZH2 (Homo sapiens) (UniProt Q15910); test: Inhibition of EZH2 (unknown origin) using H3K27me peptide as substrate at 100 uM preincubated for 15 mins followed by substrate/[3H]SAM addition by liquid scintillation counting analysis relative to control
Procedure, shortened: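 Enzyme in modified Tris buffer, 15 min at room temperature, then H3K27me peptide plus [3H]-SAM added to start. Stopped with cold SAM (final 0.5 mM), transferred to FlashPlate for at least 1 h at room temperature, washed with water/0.1% Tween-20, then scintillation counting.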

[5] = biological target: Histone-lysine N-methyltransferase, H3 lysine-36 specific (Homo sapiens) (UniProt Q96L73); test: Inhibition of NSD1 (unknown origin) at 100 uM preincubated for 15 mins followed by substrate/[3H]-SAM addition measured after 4 hrs by liquid scintillation counting analysis relative to control
Procedure, shortened: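 Enzyme in modified Tris buffer, 15 min at room temperature, then substrate and [3H]-SAM added. After 4 h, cold SAM stop, transfer to PEI-pretreated GF/B filter plate, water washes under vacuum, then scintillation counting.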

[6] = biological target: T2, N-lysine methyltransferase KMT5A (Homo sapiens) (UniProt Q9NQR1); test: Inhibition of SETD8 (unknown origin) at 100 uM preincubated for 15 mins measured after 120 mins by microbeta counting analysis in presence of [3H]-SAM relative to control
T2 sequence (whole entry): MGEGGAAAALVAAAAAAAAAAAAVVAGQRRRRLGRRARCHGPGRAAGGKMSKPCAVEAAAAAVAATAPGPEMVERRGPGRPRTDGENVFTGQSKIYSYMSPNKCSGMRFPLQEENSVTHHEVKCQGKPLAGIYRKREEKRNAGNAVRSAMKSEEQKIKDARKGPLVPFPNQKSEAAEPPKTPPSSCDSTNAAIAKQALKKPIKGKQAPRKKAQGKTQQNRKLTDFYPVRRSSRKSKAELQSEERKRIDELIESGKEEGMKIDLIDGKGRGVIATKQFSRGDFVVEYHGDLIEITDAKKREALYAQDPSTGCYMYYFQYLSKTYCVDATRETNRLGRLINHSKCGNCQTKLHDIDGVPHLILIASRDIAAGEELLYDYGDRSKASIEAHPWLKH
Procedure, shortened: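 Compounds added in DMSO and enzyme held 15 min at room temperature in modified Tris buffer. Reaction started with peptide plus [3H]-SAM and stopped with cold SAM after 120 min. Transferred to streptavidin FlashPlate for at least 60 min, washed with water/0.1% Tween-20, then counted.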

[7] = biological target: T3, Histone-lysine N-methyltransferase EHMT2 (Homo sapiens) (UniProt Q96KQ7); test: Inhibition of G9a (unknown origin) at 100 uM preincubated for 15 mins followed by substrate addition measured after 60 mins by AlphaLISA method relative to control
T3 sequence (whole entry): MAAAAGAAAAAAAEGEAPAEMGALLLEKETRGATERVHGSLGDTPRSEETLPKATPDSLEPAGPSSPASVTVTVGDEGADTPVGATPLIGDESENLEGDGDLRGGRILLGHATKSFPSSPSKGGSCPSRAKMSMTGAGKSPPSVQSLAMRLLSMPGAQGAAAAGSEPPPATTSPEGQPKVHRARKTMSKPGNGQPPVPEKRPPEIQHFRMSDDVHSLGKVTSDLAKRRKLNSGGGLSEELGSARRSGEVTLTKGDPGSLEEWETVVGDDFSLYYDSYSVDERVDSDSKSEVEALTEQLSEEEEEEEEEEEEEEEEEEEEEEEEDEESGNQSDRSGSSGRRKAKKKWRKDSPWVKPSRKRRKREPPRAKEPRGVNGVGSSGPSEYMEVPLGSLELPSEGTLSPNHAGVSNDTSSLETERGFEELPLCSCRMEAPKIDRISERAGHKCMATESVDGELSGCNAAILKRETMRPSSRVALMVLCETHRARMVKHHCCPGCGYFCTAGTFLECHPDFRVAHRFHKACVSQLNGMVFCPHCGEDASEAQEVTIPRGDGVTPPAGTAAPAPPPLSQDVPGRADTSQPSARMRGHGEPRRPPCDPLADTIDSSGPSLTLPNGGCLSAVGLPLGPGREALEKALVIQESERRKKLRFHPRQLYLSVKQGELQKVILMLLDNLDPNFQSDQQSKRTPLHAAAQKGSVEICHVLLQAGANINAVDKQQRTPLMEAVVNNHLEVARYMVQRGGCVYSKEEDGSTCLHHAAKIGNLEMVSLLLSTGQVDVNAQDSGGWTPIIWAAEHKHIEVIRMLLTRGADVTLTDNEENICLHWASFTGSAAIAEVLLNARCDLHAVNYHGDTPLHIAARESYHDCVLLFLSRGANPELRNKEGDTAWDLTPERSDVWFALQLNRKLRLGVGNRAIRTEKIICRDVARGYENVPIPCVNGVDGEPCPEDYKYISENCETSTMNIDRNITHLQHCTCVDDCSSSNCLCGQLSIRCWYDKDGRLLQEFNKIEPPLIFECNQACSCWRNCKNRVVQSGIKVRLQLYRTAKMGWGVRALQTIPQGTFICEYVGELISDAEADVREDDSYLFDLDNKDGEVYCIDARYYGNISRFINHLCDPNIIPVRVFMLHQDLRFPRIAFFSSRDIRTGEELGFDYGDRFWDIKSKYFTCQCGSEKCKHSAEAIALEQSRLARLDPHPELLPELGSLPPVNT
Procedure, shortened: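 AlphaLISA in modified Tris buffer: compounds (DMSO) with enzyme 15 min at room temperature, then substrate mix added for 60 min at room temperature. Acceptor and donor bead mix added for 60 min in subdued light, then Alpha signal read.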

[8] = biological target: DNMT3A2/3L complex (Homo sapiens) (UniProt Q9Y6K1+Q9UJW3); test: Inhibition of DNMT3A/3L (unknown origin) using IDT-01 sequence 1/IDT-01 sequence 2 as substrate at 100 uM preincubated for 15 mins followed by substrate addition measured after 4 hrs by liquid scintillation counting analysis relative to control; type: protein-complex assay
Procedure, shortened: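 Radioactive methylation assay in modified Tris buffer with IDT-01 Sequence 1 and Sequence 2 as substrates. Enzyme preincubated 15 min at room temperature before substrate added. After 4 h at room temperature, stopped with cold SAM, then transferred to FlashPlate and read by liquid scintillation counting.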

MV4-11 = test: Cytotoxicity against human MV4-11 cells assessed as inhibition of cell proliferation after 120 hrs by alamar blue assay; type: functional, cell-based
Procedure, shortened: (§1)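 Cells seeded at approximately 2*10^4 per well in 100 µL medium, grown overnight, then exposed for about 120 h to 0–100 µM in DMSO. MCF7 and HCT116 read by MTT: 2 h at 37 °C, crystals dissolved in DMSO, absorbance 490 nm with 630 nm reference. HL60, MV4-11 and DHL4 read by alamarBlue, fluorescence ex 544/em 590 nm. Signals normalized to control wells.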

SUD4 = test: Cytotoxicity against human SU-DHL4 cells assessed as inhibition of cell proliferation after 120 hrs by alamar blue assay; type: functional, cell-based; procedure, shortened: as §1
MCF7 = test: cells; settings: Homo sapiens, MCF7, 120 h
HL-60 = test: cells; settings: Homo sapiens, HL-60, 120 h
HCT-116 = test: Cytotoxicity against human HCT116 cells assessed as inhibition of cell proliferation after 120 hrs by MTT assay
[9] = biological target: Histone-lysine N-methyltransferase, H3 lysine-79 specific (Homo sapiens) (UniProt Q8TEK3); test: Inhibition of DOT1L (unknown origin) at 100 uM preincubated for 15 mins followed by oligonucleosomes/SAM addition measured after 30 mins by AlphaLISA method relative to control

Histone-lysine N-methyltransferase, H3 lysine-36 specific (Homo sapiens), sequence (Q96L73 whole entry): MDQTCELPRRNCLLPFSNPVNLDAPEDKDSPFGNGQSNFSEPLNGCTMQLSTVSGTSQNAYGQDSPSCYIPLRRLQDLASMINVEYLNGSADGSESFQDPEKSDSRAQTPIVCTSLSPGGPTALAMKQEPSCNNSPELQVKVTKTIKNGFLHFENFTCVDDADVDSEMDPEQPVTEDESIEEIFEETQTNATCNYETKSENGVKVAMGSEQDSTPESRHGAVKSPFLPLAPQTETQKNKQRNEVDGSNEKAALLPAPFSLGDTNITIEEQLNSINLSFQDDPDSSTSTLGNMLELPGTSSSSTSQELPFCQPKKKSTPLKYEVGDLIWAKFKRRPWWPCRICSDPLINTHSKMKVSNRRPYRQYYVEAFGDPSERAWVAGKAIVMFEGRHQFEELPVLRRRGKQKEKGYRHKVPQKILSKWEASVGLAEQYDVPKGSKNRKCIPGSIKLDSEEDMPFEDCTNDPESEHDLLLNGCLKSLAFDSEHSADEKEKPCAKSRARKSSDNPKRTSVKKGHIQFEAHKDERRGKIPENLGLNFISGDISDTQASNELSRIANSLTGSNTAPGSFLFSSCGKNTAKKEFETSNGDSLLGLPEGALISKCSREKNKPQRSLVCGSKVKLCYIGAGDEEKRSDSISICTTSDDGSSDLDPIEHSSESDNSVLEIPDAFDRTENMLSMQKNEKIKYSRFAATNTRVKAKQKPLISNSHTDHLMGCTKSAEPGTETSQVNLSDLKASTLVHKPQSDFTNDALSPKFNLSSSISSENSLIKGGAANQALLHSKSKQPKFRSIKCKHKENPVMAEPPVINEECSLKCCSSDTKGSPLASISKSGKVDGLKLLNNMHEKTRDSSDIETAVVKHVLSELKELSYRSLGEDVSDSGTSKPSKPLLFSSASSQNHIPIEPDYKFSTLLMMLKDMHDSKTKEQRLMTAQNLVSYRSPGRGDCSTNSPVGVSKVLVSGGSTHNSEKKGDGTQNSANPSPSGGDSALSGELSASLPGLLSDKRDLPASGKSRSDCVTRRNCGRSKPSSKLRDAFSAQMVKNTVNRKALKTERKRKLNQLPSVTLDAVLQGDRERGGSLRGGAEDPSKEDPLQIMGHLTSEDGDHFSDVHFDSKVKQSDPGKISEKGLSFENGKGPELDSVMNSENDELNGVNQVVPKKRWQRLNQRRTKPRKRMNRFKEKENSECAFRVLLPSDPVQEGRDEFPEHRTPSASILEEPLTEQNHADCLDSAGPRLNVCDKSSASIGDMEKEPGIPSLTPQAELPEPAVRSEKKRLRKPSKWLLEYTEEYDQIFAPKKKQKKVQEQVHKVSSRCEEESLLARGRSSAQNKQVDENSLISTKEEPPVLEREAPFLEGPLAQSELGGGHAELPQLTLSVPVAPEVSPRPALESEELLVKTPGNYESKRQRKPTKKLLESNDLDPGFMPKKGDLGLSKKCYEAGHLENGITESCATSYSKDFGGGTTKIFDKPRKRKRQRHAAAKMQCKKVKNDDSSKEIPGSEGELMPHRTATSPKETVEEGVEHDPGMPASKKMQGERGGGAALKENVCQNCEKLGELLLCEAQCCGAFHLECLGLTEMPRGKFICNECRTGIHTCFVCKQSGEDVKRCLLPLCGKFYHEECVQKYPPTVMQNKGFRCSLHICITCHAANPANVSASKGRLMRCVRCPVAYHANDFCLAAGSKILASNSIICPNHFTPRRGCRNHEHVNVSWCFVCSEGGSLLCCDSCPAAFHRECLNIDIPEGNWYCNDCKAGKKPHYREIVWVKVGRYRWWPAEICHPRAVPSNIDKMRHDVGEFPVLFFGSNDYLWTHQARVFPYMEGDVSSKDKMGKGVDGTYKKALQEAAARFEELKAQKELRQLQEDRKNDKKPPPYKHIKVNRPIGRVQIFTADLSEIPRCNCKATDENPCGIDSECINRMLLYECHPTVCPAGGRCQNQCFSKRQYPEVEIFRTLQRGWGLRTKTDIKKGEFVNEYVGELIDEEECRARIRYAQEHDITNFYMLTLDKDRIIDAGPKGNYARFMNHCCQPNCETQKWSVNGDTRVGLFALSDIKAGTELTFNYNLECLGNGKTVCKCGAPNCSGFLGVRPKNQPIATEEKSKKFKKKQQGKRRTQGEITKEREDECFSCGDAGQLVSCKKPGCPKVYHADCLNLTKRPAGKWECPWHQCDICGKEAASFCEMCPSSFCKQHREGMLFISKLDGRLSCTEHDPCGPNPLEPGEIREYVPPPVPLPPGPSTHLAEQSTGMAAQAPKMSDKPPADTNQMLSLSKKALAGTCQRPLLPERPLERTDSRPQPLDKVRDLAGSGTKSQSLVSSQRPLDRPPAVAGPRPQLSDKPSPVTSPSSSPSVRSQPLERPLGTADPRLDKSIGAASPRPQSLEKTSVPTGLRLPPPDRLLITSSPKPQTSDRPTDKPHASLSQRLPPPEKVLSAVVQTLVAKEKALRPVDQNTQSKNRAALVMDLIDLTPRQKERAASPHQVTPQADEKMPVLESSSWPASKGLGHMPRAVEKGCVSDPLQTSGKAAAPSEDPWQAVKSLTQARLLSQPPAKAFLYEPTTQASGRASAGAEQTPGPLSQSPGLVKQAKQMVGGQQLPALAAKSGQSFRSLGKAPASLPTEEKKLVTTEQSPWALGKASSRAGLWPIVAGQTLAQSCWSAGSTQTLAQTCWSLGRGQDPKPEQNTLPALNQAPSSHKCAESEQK
DNA (cytosine-5)-methyltransferase 1 (Homo sapiens), sequence (P26358 whole entry): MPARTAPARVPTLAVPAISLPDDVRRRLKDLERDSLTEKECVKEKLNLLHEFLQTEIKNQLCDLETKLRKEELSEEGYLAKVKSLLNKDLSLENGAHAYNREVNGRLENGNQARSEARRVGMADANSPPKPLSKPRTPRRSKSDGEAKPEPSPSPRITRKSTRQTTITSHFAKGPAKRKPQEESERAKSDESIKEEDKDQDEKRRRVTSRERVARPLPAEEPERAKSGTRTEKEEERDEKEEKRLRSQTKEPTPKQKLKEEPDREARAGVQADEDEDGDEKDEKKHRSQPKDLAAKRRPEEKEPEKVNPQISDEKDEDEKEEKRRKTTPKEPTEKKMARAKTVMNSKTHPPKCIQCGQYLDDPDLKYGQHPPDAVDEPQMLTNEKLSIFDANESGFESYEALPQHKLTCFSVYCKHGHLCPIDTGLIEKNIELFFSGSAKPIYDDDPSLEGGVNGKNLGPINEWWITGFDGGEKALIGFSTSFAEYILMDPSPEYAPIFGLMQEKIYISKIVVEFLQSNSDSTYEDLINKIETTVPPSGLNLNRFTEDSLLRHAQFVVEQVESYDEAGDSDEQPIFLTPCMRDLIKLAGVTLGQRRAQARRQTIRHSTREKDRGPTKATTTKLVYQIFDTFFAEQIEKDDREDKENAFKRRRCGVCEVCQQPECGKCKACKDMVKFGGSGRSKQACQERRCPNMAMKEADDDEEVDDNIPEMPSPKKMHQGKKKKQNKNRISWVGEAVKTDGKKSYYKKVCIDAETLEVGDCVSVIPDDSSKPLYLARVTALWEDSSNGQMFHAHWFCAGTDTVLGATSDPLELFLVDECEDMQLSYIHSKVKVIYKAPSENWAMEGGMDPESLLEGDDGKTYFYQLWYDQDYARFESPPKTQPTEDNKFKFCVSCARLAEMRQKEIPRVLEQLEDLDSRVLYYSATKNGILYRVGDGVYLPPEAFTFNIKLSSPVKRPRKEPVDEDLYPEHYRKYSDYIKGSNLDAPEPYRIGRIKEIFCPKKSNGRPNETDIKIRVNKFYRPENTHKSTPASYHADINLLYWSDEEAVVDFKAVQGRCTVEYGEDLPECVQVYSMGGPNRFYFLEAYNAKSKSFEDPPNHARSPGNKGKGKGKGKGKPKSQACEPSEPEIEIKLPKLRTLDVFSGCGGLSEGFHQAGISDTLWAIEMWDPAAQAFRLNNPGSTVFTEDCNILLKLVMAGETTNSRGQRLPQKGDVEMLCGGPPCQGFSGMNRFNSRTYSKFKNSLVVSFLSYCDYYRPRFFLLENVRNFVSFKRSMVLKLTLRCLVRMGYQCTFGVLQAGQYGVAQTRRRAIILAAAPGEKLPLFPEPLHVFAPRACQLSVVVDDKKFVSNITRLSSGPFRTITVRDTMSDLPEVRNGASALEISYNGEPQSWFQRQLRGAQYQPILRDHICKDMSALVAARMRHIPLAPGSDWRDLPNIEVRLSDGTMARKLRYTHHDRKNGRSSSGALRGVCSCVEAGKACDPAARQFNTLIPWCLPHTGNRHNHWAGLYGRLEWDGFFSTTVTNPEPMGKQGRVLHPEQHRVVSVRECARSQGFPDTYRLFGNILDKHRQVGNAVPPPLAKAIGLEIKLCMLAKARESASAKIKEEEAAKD
Histone-lysine N-methyltransferase EZH2 (Homo sapiens), sequence (Q15910 whole entry, looked up): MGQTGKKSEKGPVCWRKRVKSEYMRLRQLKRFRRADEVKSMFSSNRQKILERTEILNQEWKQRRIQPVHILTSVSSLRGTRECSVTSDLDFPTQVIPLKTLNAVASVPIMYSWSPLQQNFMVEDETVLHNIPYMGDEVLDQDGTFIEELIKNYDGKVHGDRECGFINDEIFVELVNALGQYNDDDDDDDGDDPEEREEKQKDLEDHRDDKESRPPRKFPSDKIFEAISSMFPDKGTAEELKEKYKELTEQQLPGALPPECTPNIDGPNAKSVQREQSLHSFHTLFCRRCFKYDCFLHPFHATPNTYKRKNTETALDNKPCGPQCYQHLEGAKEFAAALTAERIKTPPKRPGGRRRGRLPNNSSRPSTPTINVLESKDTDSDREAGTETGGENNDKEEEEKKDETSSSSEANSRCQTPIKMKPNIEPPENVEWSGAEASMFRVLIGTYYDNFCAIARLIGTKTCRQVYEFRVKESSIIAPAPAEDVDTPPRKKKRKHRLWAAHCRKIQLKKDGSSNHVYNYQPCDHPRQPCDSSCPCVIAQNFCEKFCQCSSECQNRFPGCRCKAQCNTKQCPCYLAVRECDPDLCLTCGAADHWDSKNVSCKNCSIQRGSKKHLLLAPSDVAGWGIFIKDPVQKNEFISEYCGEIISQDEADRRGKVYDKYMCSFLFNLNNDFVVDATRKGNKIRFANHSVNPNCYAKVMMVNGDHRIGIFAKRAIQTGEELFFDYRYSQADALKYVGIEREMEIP

IC50 [1]	IC50 [2]	inhibition [3]	inhibition [4]	inhibition [5]	inhibition [6]	inhibition [7]	inhibition [8]	IC50 (MCF7)	IC50 (HL-60)	inhibition [9]	SMILES	inhibition (MV4-11)	inhibition (SUD4)	inhibition (HCT-116)
20 µM	–	–	–	–	–	–	–	–	–	–	CN1CCC(=C2c3ccccc3C=Cc3ccccc32)CC1 [CYPROHEPTADINE]	–	–	–
–	4.88 µM	9.82%	19.6%	25.1%	45.5%	29.9%	–	–	–	–	COC(=O)c1c(N)sc(C(=O)Nc2cccc([N+](=O)[O-])c2)c1C	–	–	–
–	61.7 µM	–	–	–	–	–	–	–	–	–	O=C(Nc1cccc([N+](=O)[O-])c1)c1ccc2c(c1)OCO2	–	–	–
–	4.59 µM	16.1%	19.6%	27.2%	40.9%	-0.71%	-4.25%	10.9 µM	16.4 µM	-5.42%	CCOC(=O)c1c(N)sc(C(=O)Nc2cccc([N+](=O)[O-])c2)c1C	Dose-dependent effect	inactive	inactive
